# T cruzi inh: blocks replication of Trypanosoma cruzi | actives 1.4% (n = 300,000) | T. cruzi beta-gal in NIH3T3, luminescence, 90 h | AID 1885 | inhibition, % (test concentration not listed);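 active = mean inhibition across valid replicates above about 55%, limit read from the data; inconclusive = mean below that limit but half or more replicates reach it; inactive = mean below it, under half of replicates reach it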;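 note: signal also drops with host cell toxicity which is not excluded here; 0% = plate median of DMSO wells and 100% = zero luminescence signal; higher percent means less beta-gal luminescence so fewer parasites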
#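 Read-out: Parasite load inhibition, % | Test system: Mouse NIH/3T3 fibroblasts infected with β-gal-expressing T. cruzi Tulahuen C4 | Amount: 5,000 cells/well | Medium: DMEM, 2% fetal bovine serum | Signal: GalScreen β-gal luminescence, detergent lysis, 60 min | Timing: 3 h attach, ≥90 h co-culture | Also added: Tulahuen C4 trypomastigotes, 5000/well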
# HSF1 activator: increases HSF-1 driven luciferase reporter signal; NIH3T3-HGL HSF-1 luciferase reporter, MG132, 8 h; 100% = twice DMSO control signal; activation, % at 9 µM; actives 1.7% (n = 300,000); AID 504408;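 active = mean replicate activation of at least 50% with a set share of replicates each reaching 50%; inconclusive = only one of those two conditions met; inactive = mean below 50% and too few replicates reaching it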;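 note: 0% = median of the neutral control wells and 100% = twice that signal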
# HSF1 inh: HSF1 inhibition | NIH3T3-HGL HSE-luciferase, MG132-induced, luminescence 8 h; stronger effect = lower value | activity change, negative = inhibition, % at 7.5 µM (by protocol) | actives 0.77% (n = 300,000) | AID 2098;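 active = more than half of replicate wells show activity change below -50%, luminescence cut by over half; inconclusive = some wells, but at most half, below -50%; inactive = no replicate well below -50%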;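 note: luciferase reports HSF-1 transcriptional activity via heat shock element; 0% = median of DMSO wells and -100% = zero luminescence signal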
# Lmaj promast: reduces viability of Leishmania major promastigotes; inhibition, % at 10 µM; actives 9% (n = 200,000); resazurin fluorescence viability; in the data active = inhibition above about 50%;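 note: promastigotes grown with compound for 44 hours at 28 °C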
# Hsp70 act: Hsp70 transcriptional activation, primary screen | HeLa Hsp70 promoter luciferase reporter, luminescence; scaled: vehicle 0, proteasome-inhibitor control 100% | activation, % at 10 µM | actives 0.04% (n = 200,000);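 active = activation above the mean across all tested compounds plus 3 SD, cutoff set per campaign, cut at about 5.5% in these data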;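 note: 100% = MG132 at 30 µM as the positive control and 0% = DMSO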
# An asterisk follows results filed as active; ? = inconclusive; · = no result given. The sample as a whole holds a higher share of hits than the screen did.
SMILES,T cruzi inh,HSF1 activator,HSF1 inh,Lmaj promast,Hsp70 act
COc1ccc(Oc2nc3c(C)cccn3c(=O)c2/C=C(\C#N)C(N)=O)cc1,3,2,-3,·,·
Cc1cc(C(=O)CSc2nnc(-c3ccco3)o2)c(C)n1Cc1ccco1,-8,3,13,4,0
COC(=O)CC1=NN(c2nc3ccccc3s2)C(=O)/C1=C/N(C)C,-11,-8,-7,-7,0
COc1ccc(-c2cc3ccccc3oc2=O)cc1NC(=O)c1ccc([N+](=O)[O-])o1,56*,31,29,85*,0
CCc1cccc(OCCCCN(CC)CC)c1,3,0,0,98*,0
Cc1ccc(NC(=O)/C(=C/c2cccc([N+](=O)[O-])c2)NC(=O)C2CCCCC2)cc1,-27,-2,-2,4,0
O=C(Cc1ccc(Cl)cc1)c1c[nH]c(C(=O)NCCCn2ccnc2)c1,-4,28,17,1,0
COC(=O)N/N=C/c1ccc([N+](=O)[O-])o1,55*,-48,-29,99*,0
Cc1ccc(OCc2cc(C(=O)N(C)CCc3nc4ccccc4[nH]3)no2)cc1C,11,-87,-88*,·,·
Cc1ccc(C(=O)CN2/C(=C(\O)c3ccccc3)C(=O)c3ccccc3S2(=O)=O)c(C)c1,-6,1,-12,82*,0
COc1ccc(C2=NOC(CN3C(=O)c4ccccc4S3(=O)=O)C2)cc1 (centres undefined),1,72*,40,-6,1
CCn1c(/C=C/c2c[nH]c3ccccc23)nc2ccccc2c1=O,2,81*,32,3,0
Cc1ccc(N(CC(=O)NCCSc2ccccn2)S(C)(=O)=O)cc1,16,4,4,0,0
Oc1cccc(NC(=S)Nc2ccc(SC(F)F)cc2)c1,-4,13,16,61*,0
COc1ccc(NC(=S)N2CCC(N(C)CCN3CCOCC3)CC2)cc1Cl,29,4,7,76*,0
O=C(Nc1ccccc1)Nc1cccc(Cl)c1Cl,-12,25,24,8,0
CCCn1c(O)c(N=NC(=O)c2ccco2)c2ccccc21,11,-65,-55*,68*,0
CC(C)(CNC(=O)CCC1CCCC1)CNC(=O)CCC1CCCC1,13,-4,-1,·,·
CCOc1ccc(CCNC(=O)c2ccc(CNS(=O)(=O)c3ccccc3)cc2)cc1OCC,7,15,-3,53*,0
COc1ccc(NC(=O)CC2(CC(=O)O)CCCC2)cn1,-26,-2,-2,-10,0
OC(c1cc(-c2ccc(C(F)(F)F)cc2)nc(C(F)(F)F)c1)C1CCCCN1 (centres undefined),56*,10,2,·,·
Cn1c(=O)c(C(=O)CN2CCN(S(=O)(=O)c3ccccc3)CC2)c(N)n(Cc2ccccc2)c1=O,-14,-21,-3,71*,0
O=C(NCc1ccccn1)C1CCN(C(=O)c2cc3sccc3n2Cc2ccc(F)cc2)CC1,-2,-29,-15,9,0
Cc1cccc2sc(NC(=O)[C@H](C)N3C(=O)C4CC=CCC4C3=O)nc12 (some centres undefined),-18,-68,-56*,·,·
Cc1cccc(/C=N/NC(=O)CN2CCCCCCC2)c1,-6,-82,-76*,-3,0
SMILES,T cruzi inh,HSF1 activator,HSF1 inh,Lmaj promast,Hsp70 act
CCOC(=O)C1=C(COC(=O)COc2ccccc2C#N)NC(=O)NC1C (centres undefined),-2,-13,-3,·,·
CC(C)C(NC(=O)c1ccccc1NC(=O)c1ccccc1)C(=O)NNC(=O)c1ccncc1 (centres undefined),-5,11,0,·,·
Cc1ccc(CNC(=O)CN(c2cccc([N+](=O)[O-])c2)S(C)(=O)=O)cc1,-22,10,-6,2,0
CSc1ccc(/C=N\Nc2nncn2N)cc1,-12,95*,37,·,·
COc1ccc2c(c1)[nH]c1c(=O)n(CCCN3CCOCC3)cnc12,0,7,-1,1,0
O=C(NCC1CCCO1)c1cc2c(=O)[nH]c3ccccc3c2s1 (centres undefined),-3,21,7,4,0
Cc1cc(NC(c2cccnc2)c2ccc3cccnc3c2O)no1 (centres undefined),50,7,-2,99*,0
CN1CCN(CCOCCOc2c(Cl)cc(Cl)cc2Cl)CC1,49,-11,-1,·,·
COc1ccccc1NC(=O)CSc1nnc(COc2ccc(Cl)cc2)n1Cc1ccco1,16,94*,70,4,0
Cc1ccc(C)c(OCCOCCN2CC(C)OC(C)C2)c1C (centres undefined),49,-4,5,91*,0
CCCn1c(C)cc(/C=C(\C#N)C(=O)OCC(=O)Nc2cccc(OC)c2)c1C,18,-3,7,61*,0
Cc1ccc(OCCC(=O)OCC(=O)Nc2ccc(N3CCOCC3)cc2)cc1,-6,-70,-61*,·,·
CCOC(=O)c1c(-c2ccc(C)o2)csc1NC(=O)CN1CCOCC1,10,-22,-12,89*,0
CCOc1ccc(C(=O)NCC(=O)NCC2CCCCC2)cc1OCC,-9,-32,-11,·,·
O=C(COC(=O)C(Cc1ccccc1)NC(=O)c1ccccc1)c1ccccc1 (centres undefined),-12,23,2,-5,0
O=[N+]([O-])c1ccccc1S(=O)(=O)N(CC(O)CN1CCCCC1)c1ccccc1 (centres undefined),8,-31,-6,·,·
CC1=C([N+](=O)[O-])C(c2ccccc2C(F)(F)F)NC(=O)N1C (centres undefined),-7,-2,-1,·,·
CCOC(=O)c1ccc(N2CCN(c3ccc(F)cc3)CC2)c(NC(=O)Nc2cccc(OC)c2)c1,0,-15,-4,96*,0
O=C(NCc1cccnc1)C(=O)NCC(c1ccco1)N1CCN(c2ccccc2)CC1 (centres undefined),-21,80*,41,52*,0
CCN(CC)S(=O)(=O)c1cc(OC)ccc1N=Nc1ccc(O)c2ncccc12,41,-48,-44,·,·
CC(C)C(=O)NC(c1ccccc1Cl)c1c(O)ccc2ccccc12 (centres undefined),12,20,8,99*,0
Cc1ccc(C(=O)CSC2=C(C#N)C(c3ccco3)C3=C(CC(C)(C)CC3=O)N2)cc1 (centres undefined),20,4,-4,90*,0
Cc1nn2c(N3CCN(C(=O)c4ccco4)CC3)cc(C(C)(C)C)nc2c1-c1ccccc1,41,9,-8,57*,0
CCC(=O)N1CCc2cc(S(=O)(=O)NCCN3CCC(C)CC3)ccc21,6,-6,-5,54*,0
COc1ccc(Cn2nnnc2C(C(C)C)N(Cc2ccco2)Cc2cccs2)cc1 (centres undefined),46,11,9,77*,0
SMILES,T cruzi inh,HSF1 activator,HSF1 inh,Lmaj promast,Hsp70 act
COc1cccc(/C=N/NC(=O)C(=O)N2CCCC2)c1OC,-7,-3,0,2,0
CCOC(=O)C1CCN(C(=O)Nc2ccc3nc(-c4ccco4)c(-c4ccco4)nc3c2)CC1,-8,·,·,96*,0
CCn1c(CNc2ccc(Cl)cc2)nnc1SCc1ccccc1,0,-4,7,16,0
Cc1nc2ccc(NC(=O)N(C)c3ccccc3)cc2s1,-24,-22,-13,-6,0
CCn1nnc(NC(=O)c2ccc([N+](=O)[O-])o2)n1,61*,0,0,93*,0
c1ccc(C(CN2CCOCC2)c2ccccc2)cc1,1,18,-5,-2,0

# Screening results from PubChem BioAssay.
